These results are taken from ChEMBL document CHEMBL4627266, “Design and biological evaluation of a novel type of potential multi-targeting antimicrobial sulfanilamide hybrids in combination of pyrimidine and azoles” (Bioorg Med Chem Lett, 2020).

Values after ≈ are worked out from the molar mass of the structure shown. Active and inactive are the calls of the source. The rule behind the calls is not given here.

Experiment [1] deals with Staphylococcus aureus. Kind of experiment: Antibacterial activity against methicillin-resistant Staphylococcus aureus by two fold serial microbroth dilution method. Type of experiment: functional. A digest of the protocol: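 Two-fold serial microbroth dilution in microdilution plates, run per CLSI, with clinical antibacterial drugs as positive controls. The MRSA strain was a drug-resistant clinical isolate from infected patients. MIC (μg/mL) was read as the lowest concentration giving complete inhibition of visible bacterial growth.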
(Dilution methods test growth across graded concentrations, often in twofold steps.)

For experiment [2], the system named is Staphylococcus aureus. Kind of experiment: Antibacterial activity against Staphylococcus aureus by two fold serial microbroth dilution method. Format: functional. The method in brief:
(§1)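 Two-fold serial dilution in microdilution plates (micro broth dilution) following CLSI. Panel includes clinical drug-resistant isolates and ATCC reference strains. Clinical drugs were run as positive controls.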

In experiment [3] the test system is Staphylococcus aureus. Kind of experiment: Antibacterial activity against Staphylococcus aureus ATCC 25923 by two fold serial microbroth dilution method. Type of experiment: functional. A digest of the protocol:
as §1

Experiment [4] deals with Enterococcus faecalis. Kind of experiment: Antibacterial activity against Enterococcus faecalis by two fold serial microbroth dilution method. Format: functional. A digest of the protocol: as §1
A further experiment relates to Klebsiella pneumoniae. Kind of experiment: Antibacterial activity against Klebsiella pneumoniae by two fold serial microbroth dilution method. Format: functional. A digest of the protocol:
as §1

Experiment [5] concerns Escherichia coli. As to the kind of experiment: Antibacterial activity against Escherichia coli by two fold serial microbroth dilution method. Format: functional. The method in brief: as §1
Experiment [6] concerns Escherichia coli. Kind of experiment: Antibacterial activity against Escherichia coli ATCC 25922 by two fold serial microbroth dilution method. Type of experiment: functional. The method in brief: as §1
For experiment [7], the system named is Pseudomonas aeruginosa. Kind of experiment: Antibacterial activity against Pseudomonas aeruginosa by two fold serial microbroth dilution method. Type of experiment: functional. A digest of the protocol:
as §1

For experiment [8], the system named is Pseudomonas aeruginosa. As to the kind of experiment: Antibacterial activity against Pseudomonas aeruginosa ATCC 27853 by two fold serial microbroth dilution method. Format: functional. A digest of the protocol: as §1
The next experiment has as its system Acinetobacter baumannii. Kind of experiment: Antibacterial activity against Acinetobacter baumannii by two fold serial microbroth dilution method. Type of experiment: functional. A digest of the protocol:
as §1

In experiment [9] the test system is Staphylococcus aureus. As to the kind of experiment: Antibacterial activity against Staphylococcus aureus ATCC 29213 by two fold serial microbroth dilution method. Format: functional. The method in brief: as §1
For experiment [10], the system named is Candida albicans. Kind of experiment: Antifungal activity against Candida albicans by two fold serial microbroth dilution method. Format: functional. The method in brief: (§2)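 Antifungal MIC by two-fold serial dilution following CLSI, with a clinical drug as positive control. Panel includes clinical drug-resistant fungal isolates.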
For experiment [11], the system named is Candida albicans. Kind of experiment: Antifungal activity against Candida albicans ATCC 90023 by two fold serial microbroth dilution method. Format: functional. The method in brief:
as §2

In the next experiment the test system is Candida tropicalis. Kind of experiment: Antifungal activity against Candida tropicalis by two fold serial microbroth dilution method. Format: functional. A digest of the protocol:
as §2

Another experiment has as its system Aspergillus fumigatus. Kind of experiment: Antifungal activity against Aspergillus fumigatus by two fold serial microbroth dilution method. Format: functional. The method in brief: as §2
For experiment [12], the system named is Enterococcus faecalis. Kind of experiment: Antibacterial activity against Enterococcus faecalis measured after 16 passages by microbroth dilution method. Format: functional, organism-based.

One may read the MIC as the least concentration at which growth counts as inhibited. Higher therefore signals a less susceptible organism. Regarding `CC(C)c1nccn1-c1ccnc(NS(=O)(=O)c2ccc(N)cc2)n1`, the minimum inhibitory concentration (MIC) amounted to 32 µg/mL (≈ 89.3 µM) with Staphylococcus aureus [1]; 256 µg/mL (≈ 714 µM) against Staphylococcus aureus [2]; 256 µg/mL (≈ 714 µM) in the experiment on Staphylococcus aureus [3]; 128 µg/mL (≈ 357 µM) in the experiment on Enterococcus faecalis [4]; 256 µg/mL (≈ 714 µM) in the experiment with Klebsiella pneumoniae; 64 µg/mL (≈ 179 µM) in the experiment with Escherichia coli [5]. In addition, the MIC with Escherichia coli [6] is 128 µg/mL (≈ 357 µM); in the experiment on Pseudomonas aeruginosa [7], 128 µg/mL (≈ 357 µM); against Pseudomonas aeruginosa [8] it was 32 µg/mL (≈ 89.3 µM); against Acinetobacter baumannii, 64 µg/mL (≈ 179 µM); with Staphylococcus aureus [9], 32 µg/mL (≈ 89.3 µM).

With `Nc1ccc(S(=O)(=O)Nc2nccc(-n3cncn3)n2)cc1`, the minimum inhibitory concentration (MIC) in the experiment with Staphylococcus aureus [1] worked out at 128 µg/mL (≈ 403 µM); against Staphylococcus aureus [2], 512 µg/mL (≈ 1610 µM); against Staphylococcus aureus [3] it was 256 µg/mL (≈ 807 µM); against Enterococcus faecalis [4] it was 256 µg/mL (≈ 807 µM); in the experiment with Klebsiella pneumoniae, 32 µg/mL (≈ 101 µM); in the experiment with Escherichia coli [5] it was 128 µg/mL (≈ 403 µM). In addition, the MIC against Escherichia coli [6] is 256 µg/mL (≈ 807 µM); against Pseudomonas aeruginosa [7], 4 µg/mL (≈ 12.6 µM); against Pseudomonas aeruginosa [8] it was 32 µg/mL (≈ 101 µM); in the experiment with Acinetobacter baumannii, 128 µg/mL (≈ 403 µM); in the experiment with Candida albicans [10], 8 µg/mL (≈ 25.2 µM); with Staphylococcus aureus [9], 64 µg/mL (≈ 202 µM).

As for `Cc1cc2ncn(-c3ccnc(NS(=O)(=O)c4ccc(N)cc4)n3)c2cc1C`, the minimal inhibitory concentration (MIC) in the experiment with Staphylococcus aureus [1] came out at 64 µg/mL (≈ 162 µM); against Staphylococcus aureus [2], 256 µg/mL (≈ 649 µM); in the experiment with Staphylococcus aureus [3], 256 µg/mL (≈ 649 µM); in the experiment with Enterococcus faecalis [4], 256 µg/mL (≈ 649 µM); in the experiment on Klebsiella pneumoniae it was 256 µg/mL (≈ 649 µM); with Escherichia coli [5], 256 µg/mL (≈ 649 µM). For the same compound, the MIC against Escherichia coli [6] was 512 µg/mL (≈ 1300 µM); in the experiment with Pseudomonas aeruginosa [7] it was 256 µg/mL (≈ 649 µM); in the experiment on Pseudomonas aeruginosa [8], 128 µg/mL (≈ 324 µM); against Acinetobacter baumannii, 128 µg/mL (≈ 324 µM); in the experiment with Staphylococcus aureus [9] it was 128 µg/mL (≈ 324 µM).

`Cc1nccn1-c1ccnc(NS(=O)(=O)c2ccc(N)cc2)n1`: the MIC with Staphylococcus aureus [1] was found to be 128 µg/mL (≈ 387 µM); in the experiment with Staphylococcus aureus [2], 256 µg/mL (≈ 775 µM); against Staphylococcus aureus [3], 256 µg/mL (≈ 775 µM); in the experiment with Enterococcus faecalis [4], 128 µg/mL (≈ 387 µM); with Klebsiella pneumoniae, 512 µg/mL (≈ 1550 µM); against Escherichia coli [5] it was 128 µg/mL (≈ 387 µM). Also, the MIC amounted to 256 µg/mL (≈ 775 µM) against Escherichia coli [6]; 128 µg/mL (≈ 387 µM) in the experiment on Pseudomonas aeruginosa [7]; 256 µg/mL (≈ 775 µM) against Pseudomonas aeruginosa [8]; 256 µg/mL (≈ 775 µM) with Acinetobacter baumannii; 256 µg/mL (≈ 775 µM) in the experiment with Staphylococcus aureus [9].

In the case of `CCCc1nccn1-c1ccnc(NS(=O)(=O)c2ccc(N)cc2)n1`, the MIC against Staphylococcus aureus [1] came out at 16 µg/mL (≈ 44.6 µM); against Staphylococcus aureus [2] it was 8 µg/mL (≈ 22.3 µM); with Staphylococcus aureus [3], 64 µg/mL (≈ 179 µM); in the experiment on Enterococcus faecalis [4] it was 64 µg/mL (≈ 179 µM); in the experiment on Klebsiella pneumoniae, 64 µg/mL (≈ 179 µM); in the experiment with Escherichia coli [5] it was 16 µg/mL (≈ 44.6 µM). The minimum inhibitory concentration (MIC) in the experiment with Escherichia coli [6] came out at 128 µg/mL (≈ 357 µM); in the experiment with Pseudomonas aeruginosa [7], 128 µg/mL (≈ 357 µM); with Pseudomonas aeruginosa [8], 128 µg/mL (≈ 357 µM); against Acinetobacter baumannii it was 32 µg/mL (≈ 89.3 µM); with Candida albicans [11], 4 µg/mL (≈ 11.2 µM); in the experiment with Staphylococcus aureus [9], 8 µg/mL (≈ 22.3 µM).

As to `Nc1ccc(S(=O)(=O)Nc2nccc(-n3ccc4cc([N+](=O)[O-])ccc43)n2)cc1`, the MIC against Staphylococcus aureus [1] came to 16 µg/mL (≈ 39 µM); with Staphylococcus aureus [2], 32 µg/mL (≈ 78 µM); with Staphylococcus aureus [3] it was 4 µg/mL (≈ 9.75 µM); against Enterococcus faecalis [4], 8 µg/mL (≈ 19.5 µM); in the experiment on Klebsiella pneumoniae, 32 µg/mL (≈ 78 µM); with Escherichia coli [5], 8 µg/mL (≈ 19.5 µM). The MIC is 128 µg/mL (≈ 312 µM) against Escherichia coli [6]; 16 µg/mL (≈ 39 µM) against Pseudomonas aeruginosa [7]; 8 µg/mL (≈ 19.5 µM) in the experiment on Pseudomonas aeruginosa [8]; 128 µg/mL (≈ 312 µM) in the experiment with Acinetobacter baumannii; 2 to 8 µg/mL (≈ 4.87 to 19.5 µM) against Candida albicans [10]; 2 to 8 µg/mL (≈ 4.87 to 19.5 µM) in the experiment on Candida tropicalis. The minimal inhibitory concentration (MIC) with Aspergillus fumigatus was 2 to 8 µg/mL (≈ 4.87 to 19.5 µM); in the experiment on Staphylococcus aureus [9], 64 µg/mL (≈ 156 µM).

Regarding `CCn1cc(C(=O)O)c(=O)c2cc(F)c(N3CCNCC3)cc21` [NORFLOXACIN], the MIC against Staphylococcus aureus [1] amounted to 8 µg/mL (≈ 25.1 µM); with Staphylococcus aureus [2], 0.5 µg/mL (≈ 1.57 µM); in the experiment on Staphylococcus aureus [3], 1 µg/mL (≈ 3.13 µM); in the experiment on Enterococcus faecalis [4], 4 µg/mL (≈ 12.5 µM); in the experiment on Klebsiella pneumoniae it was 4 µg/mL (≈ 12.5 µM); against Escherichia coli [5] it was 16 µg/mL (≈ 50.1 µM). The minimum inhibitory concentration (MIC) with Escherichia coli [6] is 8 µg/mL (≈ 25.1 µM); in the experiment with Pseudomonas aeruginosa [7] it was 2 µg/mL (≈ 6.26 µM); in the experiment with Pseudomonas aeruginosa [8], 0.5 µg/mL (≈ 1.57 µM); with Acinetobacter baumannii, 8 µg/mL (≈ 25.1 µM); against Staphylococcus aureus [9] it was 2 µg/mL (≈ 6.26 µM). Besides, the outcome in the experiment with Enterococcus faecalis [12] was inactive.
